In ChEMBL document CHEMBL1255475, “Mutant prevention concentrations of four carbapenems against gram-negative rods” (2010):
≈ marks a conversion by molar mass, not a printed value.

Assays:
Assay type in all cases: functional
[1] = tested on: Klebsiella pneumoniae; assay: Antibacterial activity against beta-lactamase-positive ESBL-negative Klebsiella pneumoniae E477 incubated up to 7 days by agar dilution method; settings: E477, 168 h
[2] = tested on: Klebsiella pneumoniae; assay: Antibacterial activity against beta-lactamase-positive ESBL-positive Klebsiella pneumoniae E478 incubated up to 7 days by agar dilution method; settings: E478, 168 h
[3] = tested on: Klebsiella pneumoniae; assay: Antibacterial activity against beta-lactamase-positive ESBL-negative Klebsiella pneumoniae E481 incubated up to 7 days by agar dilution method; settings: E481, 168 h
[4] = tested on: Klebsiella pneumoniae; assay: Antibacterial activity against beta-lactamase-negative Klebsiella pneumoniae E420 incubated up to 7 days by agar dilution method; settings: E420, 168 h
Outline: (§1)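 MIC by CLSI agar dilution, with quality-control strains in each run. Beta-lactamase status was set by 30 μg cefazolin Kirby-Bauer disk diffusion. ESBL status was set by cefotaxime and ceftazidime disks (30 μg) with and without clavulanic acid (10 μg).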

[5] = tested on: Klebsiella pneumoniae; assay: Antibacterial activity against beta-lactamase-positive ESBL-positive Klebsiella pneumoniae E453 incubated up to 7 days by agar dilution method; settings: E453, 168 h; outline: as §1
[6] = tested on: Klebsiella pneumoniae; assay: Antibacterial activity against beta-lactamase-positive ESBL-negative Klebsiella pneumoniae E511 incubated up to 7 days by agar dilution method; settings: E511, 168 h
[7] = tested on: Escherichia coli; assay: Antibacterial activity against beta-lactamase-negative Escherichia coli E348 incubated up to 7 days by agar dilution method; settings: E348, 168 h
[8] = tested on: Escherichia coli; assay: Antibacterial activity against beta-lactamase-positive ESBL-negative Escherichia coli E437 incubated up to 7 days by agar dilution method; settings: E437, 168 h; outline: as §1
[9] = tested on: Escherichia coli; assay: Antibacterial activity against beta-lactamase-negative Escherichia coli E424 […] by agar dilution method
[10] = tested on: Escherichia coli; assay: Antibacterial activity against beta-lactamase-positive ESBL-positive Escherichia coli E446 incubated up to 7 days by agar dilution method; settings: E446, 168 h; outline: as §1
[11] = tested on: Escherichia coli; assay: Antibacterial activity against beta-lactamase-positive ESBL-negative Escherichia coli E430 incubated up to 7 days by agar dilution method; settings: E430, 168 h; outline: as §1
[12] = tested on: Escherichia coli; assay: Antibacterial activity against beta-lactamase-positive ESBL-positive Escherichia coli E451 incubated up to 7 days by agar dilution method; settings: E451, 168 h; outline: as §1
[13] = tested on: Escherichia coli; assay: Antibacterial activity against beta-lactamase-positive ESBL-positive Escherichia coli E465 incubated up to 7 days by agar dilution method; settings: E465, 168 h; outline: as §1
[14] = tested on: Klebsiella pneumoniae; assay: Antibacterial activity against beta-lactamase-negative Klebsiella pneumoniae E357 incubated up to 7 days by agar dilution method; settings: E357, 168 h
[15] = tested on: Klebsiella pneumoniae; assay: Antibacterial activity against beta-lactamase-negative Klebsiella pneumoniae E358 incubated up to 7 days by agar dilution method; settings: E358, 168 h
[16] = tested on: Klebsiella pneumoniae; assay: Antibacterial activity against beta-lactamase-negative Klebsiella pneumoniae E419 incubated up to 7 days by agar dilution method; settings: E419, 168 h
[17] = tested on: Klebsiella pneumoniae; assay: Antibacterial activity against beta-lactamase-negative Klebsiella pneumoniae E362 incubated up to 7 days by agar dilution method; settings: E362, 168 h
[18] = tested on: Klebsiella pneumoniae; assay: Antibacterial activity against beta-lactamase-positive ESBL-positive Klebsiella pneumoniae E476 incubated up to 7 days by agar dilution method; settings: E476, 168 h
[19] = tested on: Klebsiella pneumoniae; assay: Antibacterial activity against beta-lactamase-positive ESBL-positive Klebsiella pneumoniae E476 assessed as mutant prevention concentration after overnight incubation
Outline: (§2)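 Overnight growth on blood trypticase soy agar (35°C, air) was resuspended in 0.9% saline and counted on drug-free Mueller-Hinton agar. […] Colonies were retested by agar dilution to confirm mutants. MPC was the lowest concentration preventing resistant-mutant growth.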

[20] = tested on: Klebsiella pneumoniae; assay: Antibacterial activity against beta-lactamase-positive ESBL-negative Klebsiella pneumoniae E509 assessed as mutant prevention concentration after overnight incubation; outline: as §2
[21] = tested on: Klebsiella pneumoniae; assay: Antibacterial activity against beta-lactamase-positive ESBL-negative Klebsiella pneumoniae E473 assessed as mutant prevention concentration after overnight incubation; outline: as §2
[22] = tested on: Klebsiella pneumoniae; assay: Antibacterial activity against beta-lactamase-positive ESBL-positive Klebsiella pneumoniae E478 assessed as mutant prevention concentration after overnight incubation; outline: as §2
[23] = tested on: Klebsiella pneumoniae; assay: Antibacterial activity against beta-lactamase-negative Klebsiella pneumoniae E417 assessed as mutant prevention concentration after overnight incubation
[24] = tested on: Escherichia coli; assay: Antibacterial activity against beta-lactamase-negative Escherichia coli E350 assessed as mutant prevention concentration after overnight incubation
[25] = tested on: Escherichia coli; assay: Antibacterial activity against beta-lactamase-negative Escherichia coli E409 assessed as mutant prevention concentration after overnight incubation
[26] = tested on: Escherichia coli; assay: Antibacterial activity against beta-lactamase-positive ESBL-negative Escherichia coli E412 assessed as mutant prevention concentration after overnight incubation; outline: as §2
[27] = tested on: Escherichia coli; assay: Antibacterial activity against beta-lactamase-positive ESBL-negative Escherichia coli E415 assessed as mutant prevention concentration after overnight incubation; outline: as §2
[28] = tested on: Escherichia coli; assay: Antibacterial activity against beta-lactamase-positive ESBL-negative Escherichia coli E437 assessed as mutant prevention concentration after overnight incubation; outline: as §2
[29] = tested on: Escherichia coli; assay: Antibacterial activity against beta-lactamase-positive ESBL-negative Escherichia coli E484 assessed as mutant prevention concentration after overnight incubation; outline: as §2
[30] = tested on: Acinetobacter baumannii; assay: Antibacterial activity against Acinetobacter baumannii A898 assessed as mutant prevention concentration after overnight incubation
[31] = tested on: Acinetobacter baumannii; assay: Antibacterial activity against Acinetobacter baumannii A929 assessed as mutant prevention concentration after overnight incubation
[32] = tested on: Pseudomonas aeruginosa; assay: Antibacterial activity against Pseudomonas aeruginosa P356 assessed as mutant prevention concentration after overnight incubation
[33] = tested on: Pseudomonas aeruginosa; assay: Antibacterial activity against Pseudomonas aeruginosa P335 assessed as mutant prevention concentration after overnight incubation
[34] = tested on: Pseudomonas aeruginosa; assay: Antibacterial activity against Pseudomonas aeruginosa P320 assessed as mutant prevention concentration after overnight incubation
[35] = tested on: Pseudomonas aeruginosa; assay: Antibacterial activity against Pseudomonas aeruginosa P322 assessed as mutant prevention concentration after overnight incubation
[36] = tested on: Pseudomonas aeruginosa; assay: Antibacterial activity against Pseudomonas aeruginosa P323 assessed as mutant prevention concentration after overnight incubation
[37] = tested on: Pseudomonas aeruginosa; assay: Antibacterial activity against Pseudomonas aeruginosa P353 assessed as mutant prevention concentration after overnight incubation
[38] = tested on: Pseudomonas aeruginosa; assay: Antibacterial activity against Pseudomonas aeruginosa P365 assessed as mutant prevention concentration after overnight incubation
[39] = tested on: Pseudomonas aeruginosa; assay: Antibacterial activity against Pseudomonas aeruginosa P358 assessed as mutant prevention concentration after overnight incubation
[40] = tested on: Pseudomonas aeruginosa; assay: Antibacterial activity against Pseudomonas aeruginosa P376 assessed as mutant prevention concentration after overnight incubation
[41] = tested on: Pseudomonas aeruginosa; assay: Antibacterial activity against Pseudomonas aeruginosa P326 assessed as mutant prevention concentration after overnight incubation
[42] = tested on: Acinetobacter baumannii; assay: Antibacterial activity against Acinetobacter baumannii A848 assessed as mutant prevention concentration after overnight incubation
[43] = tested on: Acinetobacter baumannii; assay: Antibacterial activity against Acinetobacter baumannii A850 assessed as mutant prevention concentration after overnight incubation
[44] = tested on: Acinetobacter baumannii; assay: Antibacterial activity against Acinetobacter baumannii A910 assessed as mutant prevention concentration after overnight incubation

C[C@@H](O)[C@H]1C(=O)N2C(C(=O)O)=C(S[C@@H]3CN[C@H](C(=O)Nc4cccc(C(=O)O)c4)C3)[C@H](C)[C@H]12
MIC [1]: 8 µg/mL (≈ 16.8 µM)
MIC [2]: 8 µg/mL (≈ 16.8 µM)
MIC [3]: 4 µg/mL (≈ 8.41 µM)
MIC [4]: 0.008 µg/mL (≈ 0.0168 µM)
MIC [5]: 0.5 µg/mL (≈ 1.05 µM)
MIC [6]: 8 µg/mL (≈ 16.8 µM)
MIC [7]: 0.008 µg/mL (≈ 0.0168 µM)
MIC [8]: 0.06 µg/mL (≈ 0.126 µM)
MIC [9]: 0.016 µg/mL (≈ 0.0336 µM)
MIC [10]: 0.25 µg/mL (≈ 0.526 µM)
MIC [11]: 0.06 µg/mL (≈ 0.126 µM)
MIC [12]: 0.06 µg/mL (≈ 0.126 µM)
MIC [13]: 0.25 µg/mL (≈ 0.526 µM)
MIC [14]: 0.008 µg/mL (≈ 0.0168 µM)
MIC [15]: 0.008 µg/mL (≈ 0.0168 µM)
MIC [16]: 0.016 µg/mL (≈ 0.0336 µM)
MIC [17]: 0.016 µg/mL (≈ 0.0336 µM)
MIC [18]: 8 µg/mL (≈ 16.8 µM)
MPC [19]: 32 µg/mL
MPC [20]: 64 µg/mL
MPC [21]: 32 µg/mL
MPC [22]: 16 µg/mL
MPC [23]: 0.016 µg/mL
MPC [24]: 0.03 µg/mL
MPC [25]: 0.125 µg/mL
MPC [26]: 1 µg/mL
MPC [27]: 0.5 µg/mL
MPC [28]: 0.125 µg/mL
MPC [29]: 128 µg/mL

C[C@@H](O)[C@H]1C(=O)N2C(C(=O)O)=C(S[C@@H]3CN[C@H](CNS(N)(=O)=O)C3)[C@H](C)[C@H]12 [DORIPENEM]
MIC [1]: 2 µg/mL (≈ 4.76 µM)
MIC [2]: 2 µg/mL (≈ 4.76 µM)
MIC [3]: 2 µg/mL (≈ 4.76 µM)
MIC [4]: 0.06 µg/mL (≈ 0.143 µM)
MIC [5]: 0.06 µg/mL (≈ 0.143 µM)
MIC [6]: 2 µg/mL (≈ 4.76 µM)
MIC [7]: 0.03 µg/mL (≈ 0.0713 µM)
MIC [8]: 0.06 µg/mL (≈ 0.143 µM)
MIC [9]: 0.03 µg/mL (≈ 0.0713 µM)
MIC [10]: 0.06 µg/mL (≈ 0.143 µM)
MIC [11]: 0.03 µg/mL (≈ 0.0713 µM)
MIC [12]: 0.03 µg/mL (≈ 0.0713 µM)
MIC [13]: 0.03 µg/mL (≈ 0.0713 µM)
MIC [14]: 0.06 µg/mL (≈ 0.143 µM)
MIC [15]: 0.06 µg/mL (≈ 0.143 µM)
MIC [16]: 0.125 µg/mL (≈ 0.297 µM)
MIC [17]: 0.06 µg/mL (≈ 0.143 µM)
MIC [18]: 2 µg/mL (≈ 4.76 µM)
MPC [30]: 4 µg/mL
MPC [31]: 4 µg/mL
MPC [19]: 8 µg/mL
MPC [20]: >64 µg/mL
MPC [21]: 8 µg/mL
MPC [22]: >64 µg/mL
MPC [23]: 0.125 µg/mL
MPC [32]: >4 µg/mL
MPC [33]: 16 µg/mL
MPC [34]: >2 µg/mL
MPC [35]: 4 µg/mL
MPC [36]: 4 µg/mL
MPC [37]: 2 µg/mL
MPC [38]: 8 µg/mL
MPC [39]: 64 µg/mL
MPC [40]: 16 µg/mL
MPC [41]: 16 µg/mL
MPC [42]: 16 µg/mL
MPC [43]: 8 µg/mL
MPC [44]: 4 µg/mL
MPC [24]: 0.125 µg/mL
MPC [25]: 0.125 µg/mL
MPC [26]: 0.125 µg/mL
MPC [27]: 0.06 µg/mL
MPC [28]: 0.125 µg/mL
MPC [29]: 8 µg/mL
